Here are results for four compounds from ChEMBL document CHEMBL1121573, “2-(Aminomethyl)phenols, a new class of saluretic agents. 1. Effects of nuclear substitution” (J Med Chem, 1980).

Several values for one entry are separate records, joined by “and”; a condition that tells them apart may be missing. Equal entries are not always repeated. Where only a bound is given, the exact number is not on record here.

Data set [1] relates to Canis familiaris. The experiment in a line: Compound administered intravenously was evaluated for salidiuretic activity measured as sodium ion excretion in Dog; Value ranges from 600-799. Conditions: in vivo, iv. The data set is classed as ADME, organism-based, Canis lupus familiaris, Urine. An outline of the steps:
(§1)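 Conditioned female mongrel dogs, postabsorptive, water-loaded (500 mL po) 1 h before sodium pentobarbital anesthesia (30 mg/kg iv). Bladder catheter; creatinine 4 g sc; phosphate–mannitol buffer pH 7.4 infused (3.0 mL/min) throughout. […] Urine Na+ measured; response scored 0–6.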

Data set [2] relates to Canis familiaris. Description: Compound administered intravenously was evaluated for salidiuretic activity measured as sodium ion excretion in Dog; Value ranges from 100-299. It is filed as ADME, organism-based, Canis lupus familiaris, Urine. The settings on record: in vivo, iv. In a few lines:
as §1

Data set [3] can be described thus: Compound administered orally at a dose of 5 mg/kg was evaluated for salidiuretic activity measured as sodium ion excretion in Rat. The data set is classed as organism-based. Also on record: dose 5 mg/kg. Conditions: Urine. In a few lines: (§2)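 Female Charles-River rats (150–170 g), overnight on sugar diet with water ad libitum. Compound dissolved in DMF, diluted with water containing Tween 80 (final 4% DMF), given po in 5.0 mL; concurrent vehicle placebo. Three rats per metabolism cage; 0–5 h urine analysed for Na+, K+, Cl-. Values: mequiv × 100 per cage, geometric means of three cages per dose; scored 0–6 by Na+.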

Data set [4] deals with Canis familiaris. The experiment in a line: Oral diuretic activity was evaluated by measuring Na+ excretion in dog at 10 mg/kg after ip administration (0-6 hr). It is filed as ADME, organism-based, Canis lupus familiaris, Urine. Details: dose 10 mg/kg, route intraperitoneal. Conditions: in vivo. In a few lines: (§3)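 Spontaneous urine was pooled with bladder urine collected by catheterization at 6 h. Volume was measured and Na+, K+ and Cl− were determined by standard methods. Values are geometric means.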

For data set [5], the system named is Canis familiaris. Description: Oral diuretic activity was evaluated by measuring K+ excretion in dog at 0.3 mg/kg after […] (0-6 hr). Details: dose 0.3 mg/kg, route intraperitoneal. Conditions: in vivo. It is filed as ADME, organism-based, Canis lupus familiaris, Urine.
The test system of data set [6] is Canis familiaris. Description: Oral diuretic activity was evaluated by measuring Cl- excretion in dog at 0.3 mg/kg after […] (0-6 hr). The data set is classed as ADME, organism-based, Canis lupus familiaris, Urine. Also on record: dose 0.3 mg/kg, route intraperitoneal. Conditions: in vivo.
Data set [7] concerns Canis familiaris. The experiment in a line: Oral diuretic activity was evaluated by measuring Cl- excretion in dog at 1 mg/kg after […] (0-6 hr). The settings on record: in vivo. Details: dose 1 mg/kg, route intraperitoneal. The data set is classed as ADME, organism-based, Canis lupus familiaris, Urine.
The species named for data set [8] is Rattus norvegicus. The experiment in a line: Time taken for the decrease in arterial pressure was measured. The data set is classed as functional, Artery.
In data set [9] the test system is Canis familiaris. The experiment in a line: Oral diuretic activity was evaluated by measuring Cl- excretion in dog at 5 mg/kg after […] (0-6 hr). It is filed as ADME, organism-based, Canis lupus familiaris, Urine. Details: dose 5 mg/kg, route intraperitoneal. Conditions: in vivo.
Data set [10] concerns Canis familiaris. The experiment in a line: Oral diuretic activity was evaluated by measuring Na+ excretion in dog at 1 mg/kg after ip administration (0-6 hr). It is filed as ADME, organism-based, Canis lupus familiaris, Urine. Also on record: dose 1 mg/kg, route intraperitoneal. The settings on record: in vivo. An outline of the steps: as §3
A short description of data set [11]: Evaluated for salidiuretic activity measured as sodium ion excretion in Rat, administered orally at a dose of 16.5 mg/kg. It is filed as organism-based. Also on record: dose 16.5 mg/kg. The settings on record: Urine. In a few lines: as §2
In data set [12] the test system is Rattus norvegicus. Description: Maximum fall in mean arterial blood pressure was measured in SH rats when compound was administered at 10 mg/kg perorally. The data set is classed as functional. The settings on record: route oral.
The subject of data set [13] is Canis familiaris. The experiment in a line: Oral diuretic activity was evaluated by measuring K+ excretion in dog at 10 mg/kg after ip administration (0-6 hr). Conditions: in vivo. It is filed as ADME, organism-based, Canis lupus familiaris, Urine. Details: dose 10 mg/kg, route intraperitoneal. An outline of the steps: as §3
Data set [14] concerns Rattus norvegicus. The experiment in a line: Oral diuretic activity was evaluated by measuring K+ excretion in Rat at 9 mg/kg […] (0-5 hr). Details: dose 9 mg/kg. It is filed as ADME, organism-based, Urine. An outline of the steps:
(§4)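 Female Charles-River rats (150–170 g) were kept overnight on a sugar diet with water ad libitum. Test substance was dissolved in DMF and diluted with water containing Tween 80 to a final 4% DMF vehicle, then given po in 5.0 mL. Rats were housed three per metabolism cage, and 0–5 h urine was assayed for Na⁺, K⁺ and Cl⁻ alongside concurrent placebo groups. Values are mequiv × 100 per cage, geometric means of three cages per dose.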

The test system of data set [15] is Rattus norvegicus. The experiment in a line: Oral diuretic activity was evaluated by measuring Cl- excretion in Rat at 3 mg/kg […] (0-5 hr). The data set is classed as ADME, organism-based, Urine. Details: dose 3 mg/kg, route intraperitoneal. Conditions: in vivo.
In data set [16] the test system is Rattus norvegicus. Description: Oral diuretic activity was evaluated by measuring Cl- excretion in Rat at 27 mg/kg […] (0-5 hr). The data set is classed as ADME, organism-based, Urine. Also on record: dose 27 mg/kg. The settings on record: in vivo.
Data set [17] has as its system Canis familiaris. Description: Oral diuretic activity was evaluated by measuring K+ excretion in dog at 5 mg/kg after ip administration (0-6 hr). Details: dose 5 mg/kg, route intraperitoneal. The settings on record: in vivo. The data set is classed as ADME, organism-based, Canis lupus familiaris, Urine. In a few lines: as §3
For data set [18], the system named is Rattus norvegicus. Description: Oral diuretic activity was evaluated by measuring K+ excretion in Rat at 27 mg/kg […] (0-5 hr). The data set is classed as ADME, organism-based, Urine. Also on record: dose 27 mg/kg. In a few lines:
as §4

The test system of data set [19] is Rattus norvegicus. The experiment in a line: Oral diuretic activity was evaluated by measuring K+ excretion in Rat at 3 mg/kg […] (0-5 hr). It is filed as ADME, organism-based, Urine. Details: dose 3 mg/kg. In a few lines: as §4
Data set [20] relates to Rattus norvegicus. Description: Compound administered orally at a dose of 81 mg/kg was evaluated for salidiuretic activity measured as sodium ion excretion in Rat. It is filed as ADME, organism-based, Urine. The settings on record: in vivo, po. Details: dose 81 mg/kg, route oral; unit not given beside the values. An outline of the steps: as §2
The test system of data set [21] is Canis familiaris. The experiment in a line: Salidiuretic activity in dog following i.v. dosing at 5 mg/kg. It is filed as functional, Canis lupus familiaris, Urine. Details: unit not given beside the values. The settings on record: route intravenous. In a few lines: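 Conditioned female mongrel dogs, postabsorptive, got a 500 mL oral water load 1 h before pentobarbital anesthesia (30 mg/kg iv). After replicate 15-min control collections, compound was given as an iv stat injection.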

Data set [22] relates to Canis familiaris. Description: Oral diuretic activity was evaluated by measuring K+ excretion in dog at 1 mg/kg after ip administration (0-6 hr). It is filed as ADME, organism-based, Canis lupus familiaris, Urine. Details: dose 1 mg/kg, route intraperitoneal. The settings on record: in vivo. In a few lines: as §3
Data set [23] relates to Canis familiaris. Description: Oral diuretic activity was evaluated by measuring Cl- excretion in dog at 10 mg/kg after […] (0-6 hr). The data set is classed as ADME, organism-based, Canis lupus familiaris, Urine. Details: dose 10 mg/kg, route intraperitoneal. The settings on record: in vivo.
Data set [24] relates to Rattus norvegicus. Description: Oral diuretic activity was evaluated by measuring Na+ excretion in Rat at 9 mg/kg after […] (0-5 hr). It is filed as ADME, organism-based, Urine. Details: dose 9 mg/kg. Conditions: in vivo, ip. An outline of the steps: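 Female Charles-River rats (150–170 g) were kept overnight on a sugar diet with water ad libitum. Compound was dissolved in DMF, then diluted with water containing Tween 80 (3 drops/100 mL) to a final 4% DMF, and given po in 5.0 mL. Rats were housed three per metabolism cage. Urine from 0–5 h was analysed for Na+, K+ and Cl−, with concurrent placebo controls. Values are mequiv × 100 per cage, geometric mean of three cages per dose.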

Data set [25] deals with Rattus norvegicus. The experiment in a line: Evaluated for salidiuretic activity measured as sodium ion excretion in Rat, administered orally at a dose of 50 mg/kg. The data set is classed as functional, Urine. Details: unit not given beside the values. The settings on record: route oral. In a few lines:
as §2

Data set [26] concerns Rattus norvegicus. The experiment in a line: Oral diuretic activity was evaluated by measuring K+ excretion in Rat at 81 mg/kg after […] (0-5 hr). It is filed as ADME, organism-based, Urine. Details: dose 81 mg/kg. In a few lines: as §4
Data set [27] deals with Rattus norvegicus. The experiment in a line: Maximum fall in mean arterial blood pressure was measured in SH rats when compound was administered at 40 mg/kg perorally. The settings on record: route oral. The data set is classed as functional.
Data set [28] deals with Canis familiaris. Description: Oral diuretic activity was evaluated by measuring Na+ excretion in dog at 0.3 mg/kg after ip administration (0-6 hr). Also on record: dose 0.3 mg/kg, route intraperitoneal. The settings on record: in vivo. The data set is classed as ADME, organism-based, Canis lupus familiaris, Urine. In a few lines: as §3
Data set [29] deals with Canis familiaris. The experiment in a line: Oral diuretic activity was evaluated by measuring Na+ excretion in dog at 5 mg/kg after ip administration (0-6 hr). It is filed as ADME, organism-based, Canis lupus familiaris, Urine. Also on record: dose 5 mg/kg, route intraperitoneal. Conditions: in vivo. In a few lines:
as §3

For data set [30], the system named is Rattus norvegicus. The experiment in a line: Maximum fall in mean arterial blood pressure was measured in SH rats when compound was administered at 20 mg/kg perorally. The data set is classed as functional. Conditions: route oral.
In data set [31] the test system is Canis familiaris. The experiment in a line: Compound administered intravenously at a dose of 5 mg/kg was evaluated for salidiuretic activity measured as sodium ion excretion in Dog; Value ranges from 600- 799. Details: dose 5 mg/kg, route intravenous. The data set is classed as ADME, organism-based, Canis lupus familiaris, Urine. The settings on record: in vivo, iv. In a few lines: as §1

In the data set with Canis familiaris [1], `Cc1cc(C(C)(C)C)cc(CN)c1O.Cl` displayed a Diuretic activity of 600.
`Cc1cc(O)c(CN)c(C)c1Cl.Cl`: the Diuretic activity in the data set on Canis familiaris [2] is 100.
For `NS(=O)(=O)c1cc2c(cc1Cl)NCNS2(=O)=O` [HYDROCHLOROTHIAZIDE], the Diuretic activity amounted to 0.4 in data set [3]; 19.6 in the data set with Canis familiaris [4]; 1.98 in the data set on Canis familiaris [5]; 8.57 with Canis familiaris [6]; 22 in the data set with Canis familiaris [7]; 26.3 with Canis familiaris [9]. Besides, the Diuretic activity in the data set on Canis familiaris [10] worked out at 16.4; in data set [11] it was 0.6; in the data set with Canis familiaris [13] it was 7.1; in the data set on Rattus norvegicus [14] it was 0.38; in the data set on Rattus norvegicus [15], 1.54; in the data set with Rattus norvegicus [16], 1.56. The Diuretic activity is recorded as 7.4 in the data set with Canis familiaris [17]; 0.34 with Rattus norvegicus [18]; 0.34 in the data set on Rattus norvegicus [19]; 2.4 with Rattus norvegicus [20]; 250 in the data set on Canis familiaris [21]; 4.8 in the data set with Canis familiaris [22]. In addition, the Diuretic activity with Canis familiaris [23] came to 22.9; in the data set with Rattus norvegicus [24], 1.12; with Rattus norvegicus [25] it was 1.8; in the data set on Rattus norvegicus [26], 0.37; with Canis familiaris [28], 5.4; with Canis familiaris [29], 18.8. In the data set listed under Rattus norvegicus [8], the Duration is >8 h and 12 h. The MAP in the data set on Rattus norvegicus [12] is reported as 14 mmHg; in the data set with Rattus norvegicus [27] it was 26 mmHg; in the data set with Rattus norvegicus [30], 25 mmHg.
`CCCc1cc(I)c(O)c(CN)c1.Cl`: the Diuretic activity in data set [3] amounted to 0.4; in data set [11], 0.6; with Canis familiaris [31], 600; in the data set with Rattus norvegicus [20], 2.4; with Rattus norvegicus [25], 1.8.
